Experimental data as given in ChEMBL document CHEMBL4024770, “Augmentation of Anticancer Drug Efficacy in Murine Hepatocellular Carcinoma Cells by a Peripherally Acting Competitive N-Methyl-d-aspartate (NMDA) Receptor Antagonist” (J Med Chem, 2017).
The source made the active and inactive calls. The rule behind the calls is not given here.

Legend:
[1] = Displacement of [3H]-AMPA from AMPA receptor in Sprague-Dawley rat brain synaptosomes after 30 mins by scintillation counting method; type: subcellular
[2] = target: Glutamate receptor ionotropic, kainate 3 (Rattus norvegicus, UniProt P42264); experiment: Displacement of [3H]-KA from recombinant homomeric rat GluK3a receptor expressed in baculovirus infected Sf9 insect cell membranes by scintillation counting method
Glutamate receptor ionotropic, kainate 3, sequence (P42264 whole entry): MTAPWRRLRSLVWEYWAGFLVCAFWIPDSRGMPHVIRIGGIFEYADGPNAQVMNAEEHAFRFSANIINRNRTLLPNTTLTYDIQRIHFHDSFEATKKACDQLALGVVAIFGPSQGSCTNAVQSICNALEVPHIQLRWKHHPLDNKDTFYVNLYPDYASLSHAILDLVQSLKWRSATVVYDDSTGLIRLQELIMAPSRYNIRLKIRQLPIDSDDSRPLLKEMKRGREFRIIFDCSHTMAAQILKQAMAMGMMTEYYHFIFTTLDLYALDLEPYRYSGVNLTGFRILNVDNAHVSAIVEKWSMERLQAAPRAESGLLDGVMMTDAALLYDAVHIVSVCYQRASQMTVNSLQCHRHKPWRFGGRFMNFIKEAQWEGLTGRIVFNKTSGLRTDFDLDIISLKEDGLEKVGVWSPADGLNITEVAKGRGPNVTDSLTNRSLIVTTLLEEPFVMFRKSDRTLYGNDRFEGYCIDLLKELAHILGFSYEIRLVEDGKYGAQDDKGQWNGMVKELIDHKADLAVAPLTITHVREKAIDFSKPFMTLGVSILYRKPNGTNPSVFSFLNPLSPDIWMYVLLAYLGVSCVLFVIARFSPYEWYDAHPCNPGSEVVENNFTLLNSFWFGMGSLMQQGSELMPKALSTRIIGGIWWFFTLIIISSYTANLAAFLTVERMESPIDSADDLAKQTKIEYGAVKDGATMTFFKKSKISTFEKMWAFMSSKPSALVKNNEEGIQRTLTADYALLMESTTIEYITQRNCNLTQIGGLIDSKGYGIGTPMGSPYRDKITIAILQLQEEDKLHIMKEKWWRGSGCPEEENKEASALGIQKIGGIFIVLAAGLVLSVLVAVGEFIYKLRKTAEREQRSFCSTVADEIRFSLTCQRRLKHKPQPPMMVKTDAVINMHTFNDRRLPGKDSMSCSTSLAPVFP

Mus musculus [3] = species: Mus musculus; experiment: Antagonist activity at NMDA receptor in Nras driven p53 deficient mouse HCC cell membranes assessed as decrease in Slc7a5 protein expression levels by measuring [14C]-L-leucine accumulation at 10 uM preincubated for 24 hrs followed by compound wash out and addition of [14C]-L-leucine measured after 5 mins by scintillation counting method relative to control; parameters: scale not given: the % may be the effect or the level left
Outline: (§1)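 Nras p53−/− HCC cells (1 × 10⁵/well) were pretreated 24 h with or without 10 μM. They were then washed 3× in warm HBSS (choline chloride, pH 7.4) and incubated at 37 °C with probe in HBSS. Incubation was 30 min for [3H]-digoxin, 20 μM fluorescein or 10 μM sorafenib, and 5 min for [14C]-L-leucine or [14C]-D-glucose. Cells were washed ice-cold and lysed in 0.1 M NaOH. Read-out was scintillation, fluorescence or LC-MS/MS, normalized to protein.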

Brain = experiment: Drug uptake in mouse brain at 100 uM administered via perfusion; conditions: in vivo, other
Mus musculus [4] = species: Mus musculus; experiment: Antagonist activity at NMDA receptor in Nras driven p53 deficient mouse HCC cell membranes assessed as PGE2 levels at 100 uM after 24 hrs by LC-MS/MS method relative to control; parameters: scale not given: the % may be the effect or the level left
Outline: (§2)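 Nras-driven p53−/− mouse HCC cells in DMEM/10% FBS were incubated 24 h with or without 100 μM compound. This was done without LPS and with LPS (2.5 μg/mL) in the growth medium. Cells were washed with ice-cold HBSS and lysed in acetonitrile on ice. PGE2 in the lysates was quantified by LC-MS/MS and expressed as % of control. Mean ± SEM, n=3; one-way ANOVA/Tukey.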

Mus musculus [5] = species: Mus musculus; experiment: Antagonist activity at NMDA receptor in Nras driven p53 deficient mouse HCC cell membranes assessed as LPS-stimulated PGE2 levels at 100 uM after 24 hrs by LC-MS/MS method (reference value: 162 +/- 7%); parameters: scale not given: the % may be the effect or the level left; outline: as §2
[6] = target: Glutamate NMDA receptor; Grin1/Grin2a (Rattus norvegicus, UniProt P35439+Q00959); experiment: Antagonist activity at recombinant rat GluN1a/GluN2A expressed in Xenopus laevis oocytes assessed as inhibition of glycine/glutamate-mediated current responses by two-electrode voltage clamp method; type: cell-based
Glutamate NMDA receptor; Grin1/Grin2a, sequence (Q00959 whole entry, other chains not shown): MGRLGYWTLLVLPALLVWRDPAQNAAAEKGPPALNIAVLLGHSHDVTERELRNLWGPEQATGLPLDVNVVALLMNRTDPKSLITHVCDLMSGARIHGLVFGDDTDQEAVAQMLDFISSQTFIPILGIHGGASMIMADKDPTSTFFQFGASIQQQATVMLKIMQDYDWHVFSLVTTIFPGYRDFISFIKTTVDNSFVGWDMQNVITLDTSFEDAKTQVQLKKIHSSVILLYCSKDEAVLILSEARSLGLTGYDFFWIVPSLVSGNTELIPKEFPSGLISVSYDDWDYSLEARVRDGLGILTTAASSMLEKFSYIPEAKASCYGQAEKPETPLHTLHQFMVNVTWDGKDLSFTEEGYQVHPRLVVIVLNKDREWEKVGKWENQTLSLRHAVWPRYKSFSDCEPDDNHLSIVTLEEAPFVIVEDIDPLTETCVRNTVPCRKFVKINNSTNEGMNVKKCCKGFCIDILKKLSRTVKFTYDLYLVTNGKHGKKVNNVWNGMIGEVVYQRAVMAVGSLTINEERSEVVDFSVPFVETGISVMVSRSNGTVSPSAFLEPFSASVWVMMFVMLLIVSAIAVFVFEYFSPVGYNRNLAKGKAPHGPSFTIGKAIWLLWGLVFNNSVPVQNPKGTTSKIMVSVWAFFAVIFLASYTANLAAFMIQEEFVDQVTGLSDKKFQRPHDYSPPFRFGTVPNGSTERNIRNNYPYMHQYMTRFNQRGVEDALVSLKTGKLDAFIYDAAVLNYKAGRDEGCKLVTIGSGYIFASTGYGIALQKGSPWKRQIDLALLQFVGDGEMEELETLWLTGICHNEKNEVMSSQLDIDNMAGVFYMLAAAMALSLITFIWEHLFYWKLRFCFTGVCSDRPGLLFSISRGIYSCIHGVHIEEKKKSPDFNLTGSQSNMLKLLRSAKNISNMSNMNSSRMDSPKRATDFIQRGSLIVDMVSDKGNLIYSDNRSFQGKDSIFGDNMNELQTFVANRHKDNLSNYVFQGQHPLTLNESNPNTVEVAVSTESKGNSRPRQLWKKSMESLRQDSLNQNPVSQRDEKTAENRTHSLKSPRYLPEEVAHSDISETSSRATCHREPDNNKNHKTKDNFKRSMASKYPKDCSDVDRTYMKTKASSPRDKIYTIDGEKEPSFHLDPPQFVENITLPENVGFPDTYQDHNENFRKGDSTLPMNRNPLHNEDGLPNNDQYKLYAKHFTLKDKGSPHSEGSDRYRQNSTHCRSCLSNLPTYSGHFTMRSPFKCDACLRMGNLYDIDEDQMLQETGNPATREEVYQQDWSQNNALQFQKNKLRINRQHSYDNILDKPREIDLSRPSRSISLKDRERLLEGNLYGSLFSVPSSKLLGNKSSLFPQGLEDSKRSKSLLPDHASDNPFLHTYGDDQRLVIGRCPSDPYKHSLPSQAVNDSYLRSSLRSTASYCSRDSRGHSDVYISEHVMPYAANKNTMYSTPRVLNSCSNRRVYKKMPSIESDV
Outline: (§3)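 Xenopus oocytes were injected with rat GluN1 and GluN2A–D cRNA (1:2) and recorded 2–6 days later by TEVC at room temperature, −40 mV, in Ba2+-containing recording solution, pH 7.4. Currents were evoked by 100 μM glycine plus glutamate at 2–3× EC50: 10 μM for GluN2A, 3 μM for GluN2B and GluN2C, 1 μM for GluN2D. IC50 from Hill fits per oocyte; Ki estimated.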

Mus musculus [7] = species: Mus musculus; experiment: Antagonist activity at NMDA receptor in Nras driven p53 deficient mouse HCC cell membranes assessed as Abcc4 protein expression levels at 10 uM by […] analysis relative to control; parameters: scale not given: the % may be the effect or the level left
Outline: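 Mouse Nras-driven p53−/− HCC cells in DMEM with 10% FBS, exposed 48 h with or without 10 μM antagonist, washed, pelleted and snap-frozen. Crude membrane fraction isolated. 50 μg protein reduced, alkylated, precipitated, then Lys-C digested (3 h, rt) and trypsin digested (1:100, 37°C, 16 h). One unique peptide per transporter quantified by multiplexed SRM/MRM LC-MS/MS against stable isotope-labelled standards. Unpaired two-tailed t-test versus control, n=4.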

[8] = target: Glutamate NMDA receptor; Grin1/Grin2c (Rattus norvegicus, UniProt P35439+Q00961); experiment: Antagonist activity at recombinant rat GluN1a/GluN2C expressed in Xenopus laevis oocytes assessed as inhibition of glycine/glutamate-mediated current responses by two-electrode voltage clamp method; type: cell-based; outline: as §3
Glutamate NMDA receptor; Grin1/Grin2c, sequence (Q00961 whole entry, other chains not shown): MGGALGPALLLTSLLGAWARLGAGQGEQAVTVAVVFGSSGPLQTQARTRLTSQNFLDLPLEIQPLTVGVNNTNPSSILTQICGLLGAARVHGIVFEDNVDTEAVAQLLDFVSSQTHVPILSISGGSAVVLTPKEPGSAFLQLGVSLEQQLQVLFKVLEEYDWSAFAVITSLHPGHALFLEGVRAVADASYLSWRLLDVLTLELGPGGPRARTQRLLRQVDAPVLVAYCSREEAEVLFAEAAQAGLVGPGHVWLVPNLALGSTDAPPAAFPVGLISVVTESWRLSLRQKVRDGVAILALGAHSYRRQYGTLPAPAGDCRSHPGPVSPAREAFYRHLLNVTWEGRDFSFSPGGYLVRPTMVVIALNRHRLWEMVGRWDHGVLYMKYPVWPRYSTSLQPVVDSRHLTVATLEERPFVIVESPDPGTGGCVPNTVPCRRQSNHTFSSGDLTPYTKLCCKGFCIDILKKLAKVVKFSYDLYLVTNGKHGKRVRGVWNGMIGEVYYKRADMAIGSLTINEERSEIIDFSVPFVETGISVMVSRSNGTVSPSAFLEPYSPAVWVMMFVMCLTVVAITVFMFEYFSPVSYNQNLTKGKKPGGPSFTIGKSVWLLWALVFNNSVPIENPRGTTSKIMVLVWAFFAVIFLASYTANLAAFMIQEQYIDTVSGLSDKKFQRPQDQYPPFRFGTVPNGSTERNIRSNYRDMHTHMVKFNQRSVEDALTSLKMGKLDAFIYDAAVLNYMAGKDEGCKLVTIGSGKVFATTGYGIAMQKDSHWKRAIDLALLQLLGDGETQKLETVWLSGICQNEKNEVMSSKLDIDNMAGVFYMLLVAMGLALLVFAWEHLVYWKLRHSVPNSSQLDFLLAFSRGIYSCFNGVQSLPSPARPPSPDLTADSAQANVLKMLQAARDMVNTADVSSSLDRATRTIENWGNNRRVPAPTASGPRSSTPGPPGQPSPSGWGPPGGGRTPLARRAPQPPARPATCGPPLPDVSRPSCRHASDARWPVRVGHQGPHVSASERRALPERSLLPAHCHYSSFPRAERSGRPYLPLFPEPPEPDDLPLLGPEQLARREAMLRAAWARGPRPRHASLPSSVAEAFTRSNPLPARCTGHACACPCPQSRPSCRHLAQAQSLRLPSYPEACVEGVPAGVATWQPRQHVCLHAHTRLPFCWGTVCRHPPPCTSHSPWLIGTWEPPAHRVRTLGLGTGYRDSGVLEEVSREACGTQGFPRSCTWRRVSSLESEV

Mus musculus [9] = species: Mus musculus; experiment: Antagonist activity at NMDA receptor in Nras driven p53 deficient mouse HCC cell membranes assessed as PGE2 levels at 10 uM after 24 hrs by LC-MS/MS method relative to control; parameters: scale not given: the % may be the effect or the level left
Outline: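 Mouse Nras-driven p53−/− HCC cells in DMEM with 2 mM L-glutamine, 10% heat-inactivated FBS and penicillin/streptomycin. Cells incubated 24 h with or without antagonist, either without LPS or with 2.5 μg/mL LPS in the growth medium. Cells washed three times with ice-cold HBSS and lysed in acetonitrile on ice. PGE₂ in lysates measured by LC-MS/MS (LLOQ 1 nM) and expressed as % of control; n=3.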

Mus musculus [10] = species: Mus musculus; experiment: Antagonist activity at NMDA receptor in Nras driven p53 deficient mouse HCC cell membranes assessed as potentiation of 10 uM sorafenib-mediated antiproliferative activity by measuring cell viability at 100 uM after 72 hrs by resazurin assay (reference value: […] +/- […]%)
Plasma = experiment: AUC (0 to 240 mins) in mouse plasma at 10 mg/kg, ip administered as bolus dose by LC-MS/MS analysis; type: ADME, organism-based; parameters: time < 4 hr, dose 10 mg/kg, route intraperitoneal; conditions: in vivo, 4 h
Outline: (§4)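 Adult male mice (25 ± 5 g) given a single 10 mg/kg i.p. bolus, prepared as a 5.0 mM solution in 0.9% NaCl. Animals were decapitated at five time points between 10 and 240 min. Plasma was precipitated with acetonitrile containing internal standard. Brain and liver were homogenized in water (1:3) and precipitated the same way. Analysis by LC-MS/MS, with AUC0–240, Cmax, tmax, t½β and liver/plasma ratio derived from the concentration-time data.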

Mus musculus [11] = species: Mus musculus; experiment: Antagonist activity at NMDA receptor in Nras driven p53 deficient mouse HCC cell membranes assessed as decrease in Abcb1/Abcg2 protein expression levels by measuring sorafenib accumulation at 10 uM preincubated for 24 hrs followed by compound wash out and addition of sorafenib measured after 30 mins by LC/MS-MS method relative to control; parameters: scale not given: the % may be the effect or the level left; outline: as §1
Mus musculus [12] = species: Mus musculus; experiment: Antagonist activity at NMDA receptor in Nras driven p53 deficient mouse HCC cell membranes assessed as Slc7a5 protein expression levels at 10 uM by SMR/MRM analysis relative to control; parameters: scale not given: the % may be the effect or the level left
Outline: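 Nras p53−/− mouse HCC cells were exposed to 10 μM for 48 h, washed, and pelleted. Crude membrane fractions (50 μg protein) were denatured in guanidine, reduced/alkylated and precipitated. They were then digested with Lys-C (rt, 3 h) and trypsin (37 °C, 16 h) with stable-isotope peptide standards. Slc7a5 was quantified by multiplexed SRM/MRM LC-MS/MS, one unique peptide per protein. Mean ± SEM, n=4, versus control.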

Mus musculus [13] = species: Mus musculus; experiment: Antagonist activity at NMDA receptor in Nras driven p53 deficient mouse HCC cell membranes assessed as inhibition of NMDA-induced intracellular Ca2+ transients at 25 to 40 uM […] by fluo-4AM dye-based fluorescence assay
Outline: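 Mouse HCC cells were loaded with Fluo-4-AM (5 μM, 45 min), then washed out for 20 min in HEPES-buffered saline, pH 7.4. Ca2+ transients were evoked by 15 s applications of 150 μM NMDA via fast perfusion. This was done alone or with antagonist at 25 or […] μM, imaged at 495 nm excitation. Data were scored as % responding, mean ± SEM, n=5.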

Liver = experiment: Elimination half life in mouse liver at 10 mg/kg, ip administered as bolus dose by LC-MS/MS analysis; type: ADME, organism-based; conditions: in vivo; outline: as §4

Cl.O=C(O)c1cc([C@H]2CCN[C@@H]2C(=O)O)ccc1Cl
IC50 [1]: > 100 µM
Ki [2]: 131 µM
Activity (Mus musculus [3]): 81%
Drug uptake (Brain): 5 pmol/g
Activity (Mus musculus [4]): 48%
Activity (Mus musculus [5]): 96%
IC50 [6]: 15 µM
Ki [6]: 4.7 µM
Activity (Mus musculus [7]): 14%
IC50 [8]: 110 µM
Ki [8]: 24 µM
Activity (Mus musculus [9]): 68%
Activity (Mus musculus [10]): 24%
AUC (Plasma): 3020 nmol·min/g
Activity (Mus musculus [11]): 152%
Activity (Mus musculus [12]): 24%
inhibition (Mus musculus [13]): Active
beta t1/2 (Liver): 36 min
